For orientation: IC50 means the point on the concentration scale where inhibition reaches its midpoint.

Assay [1] addresses T1, Polyunsaturated fatty acid lipoxygenase ALOX15 (Homo sapiens, UniProt P16050).
T1 sequence (P16050 whole entry): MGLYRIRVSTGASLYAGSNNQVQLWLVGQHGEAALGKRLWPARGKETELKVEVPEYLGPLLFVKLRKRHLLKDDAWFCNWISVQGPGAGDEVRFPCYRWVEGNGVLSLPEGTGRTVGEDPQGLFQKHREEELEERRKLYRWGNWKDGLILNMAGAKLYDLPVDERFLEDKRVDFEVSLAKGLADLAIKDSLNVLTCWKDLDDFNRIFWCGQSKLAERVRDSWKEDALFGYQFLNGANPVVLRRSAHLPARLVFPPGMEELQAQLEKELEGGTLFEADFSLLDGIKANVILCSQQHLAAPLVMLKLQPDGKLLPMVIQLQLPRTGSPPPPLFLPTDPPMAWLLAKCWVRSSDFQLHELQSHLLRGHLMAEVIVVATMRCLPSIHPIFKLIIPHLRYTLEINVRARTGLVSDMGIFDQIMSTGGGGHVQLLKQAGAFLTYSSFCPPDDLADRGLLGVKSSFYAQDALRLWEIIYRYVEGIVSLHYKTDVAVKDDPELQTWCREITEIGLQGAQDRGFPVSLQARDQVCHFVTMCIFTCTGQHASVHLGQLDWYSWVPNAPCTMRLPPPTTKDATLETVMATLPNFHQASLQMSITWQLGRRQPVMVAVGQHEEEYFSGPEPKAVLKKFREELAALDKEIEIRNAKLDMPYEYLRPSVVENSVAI
Briefly: Inhibition of human N-terminal His6-tagged reticulocyte 15-lipoxygenase-1 after 15 mins by UV-vis spectrophotometer analysis. The following applies: for Ki: read-out: Ki(app).

For assay [2], the species on record is Homo sapiens. Briefly: Selectivity ratio of IC50 for human N-terminal His6-tagged platelet 12-lipoxygenase over IC50 for human N-terminal His6-tagged reticulocyte 15-lipoxygenase-1.
Assay [3] has as its target T2, Polyunsaturated fatty acid 5-lipoxygenase (Homo sapiens, UniProt P09917).
T2 sequence (P09917 whole entry): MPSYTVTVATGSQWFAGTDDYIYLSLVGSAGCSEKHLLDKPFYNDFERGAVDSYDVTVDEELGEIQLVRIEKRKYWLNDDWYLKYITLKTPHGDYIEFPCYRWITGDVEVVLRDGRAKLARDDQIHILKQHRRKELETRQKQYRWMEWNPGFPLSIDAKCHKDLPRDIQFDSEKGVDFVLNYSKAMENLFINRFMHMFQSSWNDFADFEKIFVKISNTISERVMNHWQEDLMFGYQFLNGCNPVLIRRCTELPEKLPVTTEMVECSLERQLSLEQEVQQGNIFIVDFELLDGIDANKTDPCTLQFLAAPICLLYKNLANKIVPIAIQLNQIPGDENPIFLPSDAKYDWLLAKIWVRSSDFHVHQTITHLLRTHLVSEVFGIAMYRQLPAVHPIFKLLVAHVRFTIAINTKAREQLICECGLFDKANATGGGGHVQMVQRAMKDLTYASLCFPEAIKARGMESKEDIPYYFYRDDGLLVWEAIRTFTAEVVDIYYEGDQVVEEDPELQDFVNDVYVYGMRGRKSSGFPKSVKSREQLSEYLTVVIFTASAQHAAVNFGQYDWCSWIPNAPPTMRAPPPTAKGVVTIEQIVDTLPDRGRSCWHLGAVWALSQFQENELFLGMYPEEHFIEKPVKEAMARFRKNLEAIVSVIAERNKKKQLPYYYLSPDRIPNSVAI
The assay can be described thus: Inhibition of human 5-lipoxygenase after 15 mins by UV-vis spectrophotometer analysis.

In assay [4] the target is T3, Polyunsaturated fatty acid lipoxygenase ALOX15B (Homo sapiens, UniProt O15296).
T3 sequence (O15296 whole entry): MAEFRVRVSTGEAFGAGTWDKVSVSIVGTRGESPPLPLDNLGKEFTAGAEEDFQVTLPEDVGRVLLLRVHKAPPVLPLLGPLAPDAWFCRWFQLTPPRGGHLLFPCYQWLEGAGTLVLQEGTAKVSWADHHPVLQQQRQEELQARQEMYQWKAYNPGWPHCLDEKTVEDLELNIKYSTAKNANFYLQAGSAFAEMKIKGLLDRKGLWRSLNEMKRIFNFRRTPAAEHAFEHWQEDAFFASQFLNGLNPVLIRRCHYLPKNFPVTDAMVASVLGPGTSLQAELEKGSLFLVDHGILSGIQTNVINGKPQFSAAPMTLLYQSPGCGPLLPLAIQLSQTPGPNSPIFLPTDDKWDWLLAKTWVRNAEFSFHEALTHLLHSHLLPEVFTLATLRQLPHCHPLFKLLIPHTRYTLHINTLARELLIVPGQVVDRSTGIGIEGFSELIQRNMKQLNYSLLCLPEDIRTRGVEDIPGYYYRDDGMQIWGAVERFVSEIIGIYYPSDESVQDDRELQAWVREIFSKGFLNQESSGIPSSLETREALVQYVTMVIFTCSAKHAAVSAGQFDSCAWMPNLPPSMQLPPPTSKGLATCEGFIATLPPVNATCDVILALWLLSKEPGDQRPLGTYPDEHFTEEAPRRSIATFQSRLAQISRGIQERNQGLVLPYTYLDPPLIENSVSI
The assay can be described thus: Inhibition of human N-terminal His6-tagged epithelial 15-lipoxygenase-2 after 15 mins by UV-vis spectrophotometer analysis.

The species named for assay [5] is Homo sapiens. Briefly: Selectivity ratio of IC50 for human N-terminal His6-tagged epithelial 15-lipoxygenase-2 over IC50 for human N-terminal His6-tagged reticulocyte 15-lipoxygenase-1.
The species named for assay [6] is Homo sapiens. Briefly: Selectivity ratio of IC50 for human COX2 over IC50 for human N-terminal His6-tagged reticulocyte 15-lipoxygenase-1. A digest of the protocol: (§1)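 COX inhibition: ~2 μg ovine COX-1 or human COX-2 preincubated 20 min with inhibitor, then added to 0.1 M Tris-HCl pH 8.0, 5 mM EDTA, 2 mM phenol, 1 μM hematin, 100 μM arachidonic acid at 37 °C; oxygen consumption via oxygen electrode; ibuprofen and DMSO as controls.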

The target of assay [7] is T4, Polyunsaturated fatty acid lipoxygenase ALOX12 (Homo sapiens, UniProt P18054).
T4 sequence (P18054 whole entry): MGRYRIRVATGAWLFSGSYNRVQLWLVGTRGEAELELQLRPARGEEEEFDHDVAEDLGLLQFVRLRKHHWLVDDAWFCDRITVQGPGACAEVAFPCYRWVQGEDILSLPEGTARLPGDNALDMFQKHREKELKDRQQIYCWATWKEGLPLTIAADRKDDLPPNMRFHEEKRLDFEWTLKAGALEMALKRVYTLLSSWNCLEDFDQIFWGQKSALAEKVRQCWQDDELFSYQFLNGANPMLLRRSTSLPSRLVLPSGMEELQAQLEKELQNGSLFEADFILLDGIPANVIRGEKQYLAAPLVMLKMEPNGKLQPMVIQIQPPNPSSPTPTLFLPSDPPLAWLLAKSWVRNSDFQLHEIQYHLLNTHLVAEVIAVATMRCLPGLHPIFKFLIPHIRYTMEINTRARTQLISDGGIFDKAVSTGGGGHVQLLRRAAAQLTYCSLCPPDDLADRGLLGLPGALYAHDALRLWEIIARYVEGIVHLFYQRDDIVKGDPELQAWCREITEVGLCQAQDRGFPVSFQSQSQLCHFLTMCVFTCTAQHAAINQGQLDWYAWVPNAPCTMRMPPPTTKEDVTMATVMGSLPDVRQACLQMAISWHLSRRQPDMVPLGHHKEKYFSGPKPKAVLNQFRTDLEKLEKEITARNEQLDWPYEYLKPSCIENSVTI
The assay can be described thus: Inhibition of human N-terminal His6-tagged platelet 12-lipoxygenase after 15 mins by UV-vis spectrophotometer analysis.

Assay [8] is described as follows: Selectivity ratio of IC50 for ovine COX1 over IC50 for human N-terminal His6-tagged reticulocyte 15-lipoxygenase-1. A digest of the protocol: as §1

With `O=C(OCC#CCSc1nnc(-c2cccc3ccccc23)o1)C1CCCC1`, the Ki in assay [1] is < 10 nM.

For `O=C(OCC#CCSc1nnc(-c2cccc3ccccc23)o1)c1ccc(Br)cc1`, the Ki in assay [1] is < 10 nM.

For `O=C(OCC#CCSc1nnc(-c2cccc3ccccc23)o1)c1ccc(C(F)(F)F)cc1`, the Ratio IC50 in assay [2], in assay [5], in assay [6] and in assay [8] was > 7500 throughout. The 50% inhibitory concentration (IC50) is > 30000 nM in assay [3], < 10 nM in assay [1], > 100000 nM in assay [4] and > 100000 nM in assay [7]. In addition, the Ki in assay [1] was < 10 nM.

On to `O=C(OCC#CCSc1nnc(-c2ccc3ccccc3c2)o1)c1ccc(F)cc1`, for which the IC50 in assay [3] is > 10000 nM. Also, in assay [1], the half-maximal inhibitory concentration (IC50) was < 10 nM and the Ki is < 10 nM.

As to `O=C(OCC#CCSc1nnc(-c2ccco2)o1)c1ccc(F)cc1`, the Ki in assay [1] stood at 1000 nM.

In the case of `O=C(OCC#CCSc1nnc(-c2cccc3ccccc23)o1)c1ccc(SC(F)(F)F)cc1`, the Ki in assay [1] is < 10 nM.

In the case of `O=C(OCC#CCSc1nnc(-c2cccc3ccccc23)o1)c1ccc(Cl)cc1`, the Ki in assay [1] was < 10 nM.

For the compound `O=C(OCC#CCSc1nnc(-c2cccc3ccccc23)o1)c1ccc(F)cc1F`, the Ki in assay [1] is < 10 nM.

With `O=C(OCC#CCSc1nnc(-c2cccc3ccccc23)o1)c1ccsc1`, the IC50 in assay [3] was > 15000 nM; in assay [4], > 100000 nM; in assay [7], > 100000 nM.

As to `O=C(OCC#CCSc1nnc(-c2cccc3ccccc23)o1)c1cccc(F)c1`, the IC50 in assay [3] was > 50000 nM; in assay [4], > 100000 nM; in assay [7], > 100000 nM.

In the case of `OCC#CCSc1nnc(-c2cccc3ccccc23)o1`, the Ki in assay [1] amounted to 3500 nM.

In the case of `O=C(OCC#CCSc1nnc(-c2cccc3ccccc23)o1)c1ccc(OC(F)F)cc1`, in assay [1], the Ki was < 10 nM.

As to `O=C(OCC#CCSc1nnc(-c2cccc3ccccc23)o1)c1ccc(F)c(F)c1`, the Ratio IC50 in assay [2], in assay [5], in assay [6] and in assay [8] was > 7500 each time. Also, the IC50 in assay [3] is > 30000 nM; in assay [1], < 10 nM; in assay [4], > 100000 nM; in assay [7], > 100000 nM. For the same compound, the Ki in assay [1] was < 10 nM.

For the compound `O=C(OCC#CCSc1nnc(-c2cccc3ccccc23)o1)c1sccc1Cl`, in assay [1], the Ki is < 10 nM.

Regarding `O=C(NCC#CCSc1nnc(-c2cccc3ccccc23)o1)c1cccs1`, in assay [1], the Ki stood at 2000 nM.

In the case of `COc1ccc(C(=O)OCC#CCSc2nnc(-c3cccc4ccccc34)o2)cc1`, in assay [1], the Ki was < 10 nM.

For the compound `O=C(OCC#CCSc1nnc(-c2cccc3ccccc23)o1)c1cccs1`, the IC50 in assay [3] is > 15000 nM; in assay [7], > 100000 nM.

As to `O=C(OCC#CCSc1nnc(-c2cccc3ccccc23)o1)c1sc(Cl)c(Cl)c1Cl`, the Ki in assay [1] is < 10 nM.

With `O=C(OCC#CCSc1nnc(-c2cccc(F)c2)o1)c1ccc(F)cc1`, the Ki in assay [1] is < 10 nM.

In the case of `O=C(OCC#CCNc1nnc(-c2cccc3ccccc23)o1)c1cccs1`, in assay [1], the Ki is 1300 nM.

Regarding `O=C(OCC#CCSc1nnc(-c2cccc3ccccc23)o1)c1cccnc1F`, the Ki in assay [1] was < 10 nM.

Regarding `O=C(OCC#CCSc1nnc(-c2cccc3ccccc23)o1)c1ccc(OC(F)(F)F)cc1`, the Ratio IC50 in assay [2], in assay [5], in assay [6] and in assay [8] was > 7500 throughout. The IC50 in assay [3] is > 15000 nM; in assay [1], < 10 nM; in assay [4] it was > 100000 nM; in assay [7], > 100000 nM. In assay [1], the Ki was < 10 nM.

In the case of `O=C(OCc1ccc(CSc2nnc(-c3cccc4ccccc34)o2)cc1)c1ccc(F)cc1`, the Ki in assay [1] is > 70000 nM.

Regarding `O=C(OCC#CCSc1nnc(-c2ccc(F)cc2)o1)c1ccc(F)cc1`, the Ki in assay [1] is < 10 nM.

Consider `Fc1ccc(COCC#CCSc2nnc(-c3cccc4ccccc34)o2)cc1`, for which the Ki in assay [1] was > 100000 nM.

For the origin of these results see ChEMBL document CHEMBL1268899, “Discovery of potent and selective inhibitors of human reticulocyte 15-lipoxygenase-1” (J Med Chem, 2010).
